Numbered stars: 1 amine (or outer) side, 2 acyl side, 3 side chain; on linkers, the order of the positions; unused ones are H or OH. Bridge positions count the residues as written; N and C are the ends. Square brackets hold non-standard residues; d marks the D form. Peptide text beside a SMILES is read from it. * marks the point of attachment. pTerphenylCO(4''-OnC5H11) = CCCCCOc1ccc(-c2ccc(-c3ccc(C(=O)*)cc3)cc2)cc1; Orn(4R-OH,5R-OH) = O=C([C@H](C[C@@H](O)[C@@H](O)N[*:3])N[*:1])[*:2]; hTyr(3S-OH,4S-OH) = N[C@H](C(=O)O)[C@H](O)[C@@H](O)c1ccc(O)cc1; Pro(3S-OH,4S-Me) = C[C@H]1CN[C@H](C(=O)O)[C@H]1O; Hyp = O=C(O)[C@@H]1C[C@@H](O)CN1
Experiments:
Homo sapiens [1] = experiment: AUC (0 to t) in healthy human at 200 mg, iv on day 1 as 200 mins infusion followed by maintenance dose of 100 mg every 24 hrs on days 2 and 3 as 100 mins infusions; format: ADME, organism-based, Plasma; conditions: in vivo
Outline: (§1)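 Duplicate blood draws at 0 h, 100 min (end of infusion), and 2, 4, 8, 12, 24 h after the day-3 dose start. Plasma measured by HPLC-MS/MS (range 50.0–20,000 ng/ml). Noncompartmental analysis, per participant; AUC0-τ by linear-log trapezoidal rule, τ = 24 h.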

[2] = Drug level healthy human epithelial lining fluid at 200 mg, iv on day 1 as 200 mins infusion followed by maintenance dose of 100 mg every 24 hrs on days 2 and 3 as 100 mins infusions after 4 hrs of last dose; format: ADME, organism-based; conditions: read-out: Drug uptake
Outline: (§2)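 Single bronchoscopy with BAL in healthy adults (5 per time point) after the third co-dose, following 6 h fasting. Supernatant (400 × g, 4°C, 10 min) mixed 1:1 with methanol. Both drugs measured by HPLC-MS/MS with saline surrogate-matrix calibrators. ELF volume estimated by urea dilution, with urea in BAL and simultaneous serum measured colorimetrically. Total drug reported.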

[3] = Drug level healthy human alveolar macrophage at 200 mg, iv on day 1 as 200 mins infusion followed by maintenance dose of 100 mg every 24 hrs on days 2 and 3 as 100 mins infusions after 8 hrs of last dose; format: ADME, organism-based; conditions: alveolar macrophages, read-out: Drug uptake
Outline: (§3)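 Single bronchoscopy with BAL in healthy adults (5 per time point) after the third co-dose, following 6 h fasting and lidocaine anaesthesia. BAL centrifuged at 400 × g, 4°C, 10 min. Cell pellet lysed in 0.9% NaCl/methanol (1:1). Both drugs measured by HPLC-MS/MS against saline surrogate-matrix standards. AM concentration calculated from manual cell counts and a mean AM volume of 2.42 μl/10^6 cells. Total drug reported.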

[4] = Drug level healthy human plasma at 200 mg, iv on day 1 as 200 mins infusion followed by maintenance dose of 100 mg every 24 hrs on days 2 and 3 as 100 mins infusions after 4 hrs of last dose; format: ADME, organism-based; conditions: read-out: Drug uptake
[5] = Drug level healthy human epithelial lining fluid at 200 mg, iv on day 1 as 200 mins infusion followed by maintenance dose of 100 mg every 24 hrs on days 2 and 3 as 100 mins infusions after 12 hrs of last dose; format: ADME, organism-based; conditions: read-out: Drug uptake; outline: as §2
Homo sapiens [6] = experiment: Total body clearance in healthy human at 200 mg, iv on day 1 as 200 mins infusion followed by maintenance dose of 100 mg every 24 hrs on days 2 and 3 as 100 mins infusions; format: ADME, organism-based; conditions: in vivo; outline: as §1
[7] = Tmax in healthy human at 200 mg, iv on day 1 as 200 mins infusion followed by maintenance dose of 100 mg every 24 hrs on days 2 and 3 as 100 mins infusions; format: ADME, organism-based; conditions: in vivo; outline: as §1
[8] = Drug level healthy human epithelial lining fluid at 200 mg, iv on day 1 as 200 mins infusion followed by maintenance dose of 100 mg every 24 hrs on days 2 and 3 as 100 mins infusions after 24 hrs of last dose; format: ADME, organism-based; conditions: read-out: Drug uptake; outline: as §2
[9] = Drug level healthy human plasma at 200 mg, iv on day 1 as 200 mins infusion followed by maintenance dose of 100 mg every 24 hrs on days 2 and 3 as 100 mins infusions after 24 hrs of last dose; format: ADME, organism-based; conditions: read-out: Drug uptake
[10] = Drug level healthy human epithelial lining fluid at 200 mg, iv on day 1 as 200 mins infusion followed by maintenance dose of 100 mg every 24 hrs on days 2 and 3 as 100 mins infusions after 8 hrs of last dose; format: ADME, organism-based; conditions: read-out: Drug uptake; outline: as §2
[11] = Drug level healthy human plasma at 200 mg, iv on day 1 as 200 mins infusion followed by maintenance dose of 100 mg every 24 hrs on days 2 and 3 as 100 mins infusions after 12 hrs of last dose; format: ADME, organism-based; conditions: read-out: Drug uptake
[12] = Elimination half life in healthy human at 200 mg, iv on day 1 as 200 mins infusion followed by maintenance dose of 100 mg every 24 hrs on days 2 and 3 as 100 mins infusions; format: ADME, organism-based; conditions: in vivo, read-out: beta t1/2 (converted)
[13] = Volume of distribution at steady state in healthy human at 200 mg, iv on day 1 as 200 mins infusion followed by maintenance dose of 100 mg every 24 hrs on days 2 and 3 as 100 mins infusions; format: ADME, organism-based; conditions: in vivo, read-out: Vdss; outline: as §1
[14] = Drug level healthy human alveolar macrophage at 200 mg, iv on day 1 as 200 mins infusion followed by maintenance dose of 100 mg every 24 hrs on days 2 and 3 as 100 mins infusions after 4 hrs of last dose; format: ADME, organism-based; conditions: alveolar macrophages, read-out: Drug uptake; outline: as §3
[15] = Drug level healthy human alveolar macrophage at 200 mg, iv on day 1 as 200 mins infusion followed by maintenance dose of 100 mg every 24 hrs on days 2 and 3 as 100 mins infusions after 12 hrs of last dose; format: ADME, organism-based; conditions: alveolar macrophages, read-out: Drug uptake; outline: as §3
[16] = Cmax in healthy human at 200 mg, iv on day 1 as 200 mins infusion followed by maintenance dose of 100 mg every 24 hrs on days 2 and 3 as 100 mins infusions; format: ADME, organism-based; set-up: dose 200 mg, route intravenous; conditions: in vivo; outline: as §1
[17] = Drug level healthy human alveolar macrophage at 200 mg, iv on day 1 as 200 mins infusion followed by maintenance dose of 100 mg every 24 hrs on days 2 and 3 as 100 mins infusions after 24 hrs of last dose; format: ADME, organism-based; conditions: alveolar macrophages, read-out: Drug uptake; outline: as §3
[18] = Drug level healthy human plasma at 200 mg, iv on day 1 as 200 mins infusion followed by maintenance dose of 100 mg every 24 hrs on days 2 and 3 as 100 mins infusions after 8 hrs of last dose; format: ADME, organism-based; conditions: read-out: Drug uptake
[19] = Volume of distribution at steady state in healthy human at 6 mg/kg, iv for every 12 hrs on day 1 as 120 mins infusions followed by maintenance dose of 4 mg/kg every 12 hrs on day 2 and single 4 mg/kg dose on day 3 as 100 mins infusions; format: ADME, organism-based; conditions: in vivo, read-out: Vdss
Outline: (§4)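 Dose by actual body weight, rounded to nearest mg. Duplicate plasma samples at 0 h, 100 min, and 2, 4, 8, 12, 24 h after the day-3 dose start. HPLC-MS/MS (range 10.0–5,000 ng/ml). Noncompartmental analysis per participant; AUC0-τ by linear-log trapezoidal rule, τ = 12 h.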

[20] = Drug level in healthy human alveolar macrophage at 6 mg/kg, iv for every 12 hrs on day 1 as 120 mins infusions followed by maintenance dose of 4 mg/kg every 12 hrs on day 2 and single 4 mg/kg dose on day 3 as 100 mins infusions after 12 hrs of last dose; format: ADME, organism-based; conditions: alveolar macrophages, read-out: Drug uptake; outline: as §3
[21] = Drug level healthy human plasma at 6 mg/kg, iv for every 12 hrs on day 1 as 120 mins infusions followed by maintenance dose of 4 mg/kg every 12 hrs on day 2 and single 4 mg/kg dose on day 3 as 100 mins infusions after 12 hrs of last dose; format: ADME, organism-based; conditions: read-out: Drug uptake
[22] = Cmax in healthy human at 6 mg/kg, iv for every 12 hrs on day 1 as 120 mins infusions followed by maintenance dose of 4 mg/kg every 12 hrs on day 2 and single 4 mg/kg dose on day 3 as 100 mins infusions; format: ADME, organism-based; set-up: dose 6 mg/kg, route intravenous; conditions: in vivo; outline: as §4
[23] = Drug level healthy human plasma at 6 mg/kg, iv for every 12 hrs on day 1 as 120 mins infusions followed by maintenance dose of 4 mg/kg every 12 hrs on day 2 and single 4 mg/kg dose on day 3 as 100 mins infusions after 8 hrs of last dose; format: ADME, organism-based; conditions: read-out: Drug uptake
[24] = Drug level in healthy human alveolar macrophage at 6 mg/kg, iv for every 12 hrs on day 1 as 120 mins infusions followed by maintenance dose of 4 mg/kg every 12 hrs on day 2 and single 4 mg/kg dose on day 3 as 100 mins infusions after 4 hrs of last dose; format: ADME, organism-based; conditions: alveolar macrophages, read-out: Drug uptake; outline: as §3
[25] = Tmax in healthy human at 6 mg/kg, iv for every 12 hrs on day 1 as 120 mins infusions followed by maintenance dose of 4 mg/kg every 12 hrs on day 2 and single 4 mg/kg dose on day 3 as 100 mins infusions; format: ADME, organism-based; conditions: in vivo; outline: as §4
[26] = AUC (0 to t) in healthy human at 6 mg/kg, iv for every 12 hrs on day 1 as 120 mins infusions followed by maintenance dose of 4 mg/kg every 12 hrs on day 2 and single 4 mg/kg dose on day 3 as 100 mins infusions; format: ADME, organism-based; conditions: plasma; outline: as §4
[27] = Elimination half life in healthy human at 6 mg/kg, iv for every 12 hrs on day 1 as 120 mins infusions followed by maintenance dose of 4 mg/kg every 12 hrs on day 2 and single 4 mg/kg dose on day 3 as 100 mins infusions; format: ADME, organism-based; conditions: in vivo, read-out: beta t1/2 (converted)
[28] = Drug level in healthy human epithelial lining fluid at 6 mg/kg, iv for every 12 hrs on day 1 as 120 mins infusions followed by maintenance dose of 4 mg/kg every 12 hrs on day 2 and single 4 mg/kg dose on day 3 as 100 mins infusions after 8 hrs of last dose; format: ADME, organism-based; conditions: read-out: Drug uptake; outline: as §2
[29] = Drug level healthy human plasma at 6 mg/kg, iv for every 12 hrs on day 1 as 120 mins infusions followed by maintenance dose of 4 mg/kg every 12 hrs on day 2 and single 4 mg/kg dose on day 3 as 100 mins infusions after 4 hrs of last dose; format: ADME, organism-based; conditions: read-out: Drug uptake
[30] = Drug level in healthy human epithelial lining fluid at 6 mg/kg, iv for every 12 hrs on day 1 as 120 mins infusions followed by maintenance dose of 4 mg/kg every 12 hrs on day 2 and single 4 mg/kg dose on day 3 as 100 mins infusions after 12 hrs of last dose; format: ADME, organism-based; conditions: read-out: Drug uptake; outline: as §2
[31] = Drug level in healthy human alveolar macrophage at 6 mg/kg, iv for every 12 hrs on day 1 as 120 mins infusions followed by maintenance dose of 4 mg/kg every 12 hrs on day 2 and single 4 mg/kg dose on day 3 as 100 mins infusions after 8 hrs of last dose; format: ADME, organism-based; conditions: alveolar macrophages, read-out: Drug uptake; outline: as §3
[32] = Drug level in healthy human epithelial lining fluid at 6 mg/kg, iv for every 12 hrs on day 1 as 120 mins infusions followed by maintenance dose of 4 mg/kg every 12 hrs on day 2 and single 4 mg/kg dose on day 3 as 100 mins infusions after 4 hrs of last dose; format: ADME, organism-based; conditions: read-out: Drug uptake; outline: as §2

## CCCCCOc1ccc(-c2ccc(-c3ccc(C(=O)N[C@H]4C[C@@H](O)[C@@H](O)NC(=O)[C@@H]5[C@@H](O)[C@@H](C)CN5C(=O)[C@H]([C@@H](C)O)NC(=O)[C@H]([C@H](O)[C@@H](O)c5ccc(O)cc5)NC(=O)[C@@H]5C[C@@H](O)CN5C(=O)[C@H]([C@@H](C)O)NC4=O)cc3)cc2)cc1 [ANIDULAFUNGIN] ({pTerphenylCO(4''-OnC5H11)}-[Orn(4R-OH,5R-OH)]T[Hyp][hTyr(3S-OH,4S-OH)]T[Pro(3S-OH,4S-Me)]; lactam 1-C)
Homo sapiens [1]
  AUC: 101000 ng·h/mL
[2]
  concentration at 4 h: 900 ng/mL
[3]
  concentration at 8 h: 37900 ng/mL
[4]
  concentration at 4 h: 6000 ng/mL
[5]
  concentration at 12 h: 800 ng/mL
Homo sapiens [6]
  clearance: 17.1 mL/min
[7]
  Tmax: 1.9 h
[8]
  concentration at 24 h: 1100 ng/mL
[9]
  concentration at 24 h: 3000 ng/mL
[10]
  concentration at 8 h: 800 ng/mL
[11]
  concentration at 12 h: 4400 ng/mL
[12]
  half-life: 20.8 h
[13]
  Vd: 30.8 L
[14]
  concentration at 4 h: 44600 ng/mL
[15]
  concentration at 12 h: 42700 ng/mL
[16]
  Cmax: 6600 ng/mL
[17]
  concentration at 24 h: 103000 ng/mL
[18]
  concentration at 8 h: 5100 ng/mL

## C[C@@H](c1ncncc1F)[C@](O)(Cn1cncn1)c1ccc(F)cc1F [VORICONAZOLE]
[19]
  Vd: 110 L
[20]
  concentration at 12 h: 14400 ng/mL
[21]
  concentration at 12 h: 2200 ng/mL
[22]
  Cmax: 5300 ng/mL
[23]
  concentration at 8 h: 1700 ng/mL
[24]
  concentration at 4 h: 20600 ng/mL
[25]
  Tmax: 1.8 h
[26]
  AUC(0-t): 39500 ng·h/mL
[27]
  half-life: 6.9 h
[28]
  concentration at 8 h: 10100 ng/mL
[29]
  concentration at 4 h: 5300 ng/mL
[30]
  concentration at 12 h: 17200 ng/mL
[31]
  concentration at 8 h: 10300 ng/mL
[32]
  concentration at 4 h: 48300 ng/mL

Reference: ChEMBL document CHEMBL1649284 (Antimicrob Agents Chemother, 2009)
